In the EternaBench riboswitch data:

System: MS2 coat protein
Assay: apparent Kd, MS2 coat protein; higher = weaker binding; RNA-MaP array; FMN 200 µM where present
How it was run: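 Designs were transcribed by stalled E. coli RNA polymerase on Illumina sequencing-chip clusters. They were titrated with SNAP-549-labelled MS2 coat protein from 0.7 or 1.5 nM, doubling to 3 µM, without and then with constant ligand. Buffer: 100 mM Tris-HCl pH 7.5, 80 mM KCl, 4 mM MgCl2, BSA, DTT, yeast tRNA, Tween-20. Green signal was normalised to red-channel RNA signal and control-cluster median Fmax. Apparent Kd is the median of filtered per-cluster binding-curve fits.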

[1] = designed as: OFF switch for flavin mononucleotide, no ligand
[2] = ligand present: flavin mononucleotide, designed as: OFF switch for flavin mononucleotide
[3] = designed as: ON switch for flavin mononucleotide, no ligand
[4] = ligand present: flavin mononucleotide, designed as: ON switch for flavin mononucleotide

| Sequence | apparent Kd [1] [nM] | apparent Kd [2] [nM] | apparent Kd [3] [nM] | apparent Kd [4] [nM] |
| --- | --- | --- | --- | --- |
| AGAUGACGAUGUCAUCUUCGUCGGACAUGAGGAUCACCCAUGUAGGAUAUGCUACUCAAAGAGUAGCAGAAGGACAUGUGUCUU | 24.6 | 92.1 | – | – |
| AGCAAGCGAGGAUAUGCUCGGGUUGCUUGUCGAGAGGAUACACAUGAGGAUCACCCAUGUAGAAGGUGUAUAAA | 37.7 | 28.4 | – | – |
| AGCACGAAAGUGCAACGAUGUACGAGAAGGACAUGAGGAUCACCCAUGUAUGCAGUAACUGCUAUGUAGGAUAUCGUACAUCGA | 7.57 | 9.94 | – | – |
| AGCACGAAAGUGCAACGAUGUACGAGAAGGACAUGAGGAUCACCCAUGUCGCUGUAACAGCACAUGUAGGAUAUCGUACAUCGA | 12.9 | 15.2 | – | – |
| AGCAUGUAAGGAUAUGCAAGUGGUAUGGAUCGUACCAGAAAGCAGAAGGUACAUGAGGAUCACCCAUGUGCUCC | 29.2 | 67.5 | – | – |
| AGCAUGUGAGGAUAUGCGGACUCCAGUAAAUCUGAAGUCCAGUAGAAGGCACAUGAGGAUCACCCAUGUGAUAA | 92.9 | 112 | – | – |
| AGCAUGUGAGGAUAUGUGACCCUCGUCCUAAGGACAAGGGAAUAGAAGGCACAUGAGGAUCACCCAUGUGAUGA | 54.6 | 168 | – | – |
| AGCAUGUUUACAUGAGGAUCACCCAUGUUUUUUAAGGAUAUCAGAAGGUACAUUUUGAGUUAGAGUAAGGAUAUGAUAUAUGCG | – | – | 11.9 | 8.82 |
| AGCAUGUUUACAUGAGGAUCACCCAUGUUUUUUUAGGAUAUCAGAAGGUACAAUUUGUGUUAGAGUAAGGAUAUGAUAUAUGCG | – | – | 12.6 | 8.88 |
| AGCCCUGACGUCAGGAUAUCCGGCCAAUAGGCCAAGGAGAAGGGACAUGAGGAUCACCCAUGUGCUUGGGUCCG | 23.7 | 37 | – | – |
| AGCCGUGUACAGAAGGGCGACAUGAGGAUCACCCAUGUCUCCUUGUUGGUCGUAGGAUAUGUACCGUGGCUCUCUACUGUGGGA | 5.96 | 7.28 | – | – |
| AGCGAACAGGCUAACAUGAGGAUCACCCAUGUGGACUCAUGGUAGGAUAUCGGGAAGGAGGAAACCGAGAAGGGCCGGUGAGCG | – | – | 150 | 70.8 |
| AGCGGAGACAUGAGGAUCACCCAUGUCAGUGCCGGCGAUACCAGAAGGCCCGGCGGGCCUCGGCGGGAGGAUAUGGGUUCAACA | – | – | 51.8 | 14.9 |
| AGCGUGGUCCACUUGGACGCCUACGAGGAUAUCCUGUCACAUGAGGAUCACCCAUGUAGGCACACGGAGAAGGCGUAGACUUAA | – | – | 25.8 | 6.8 |
| AGCUAAAACGAAGGAUAUACAAACAUGAGGAUCACCCAUGUAUACAUGAUUUAUUGUGAUCACAUGUAGAAGGUCGUACUAACA | – | – | 958 | 225 |
| AGCUACGUUUCGUAGCAGCUAGGUGAGGAUAUUCAAUUUUUCACAUGAGGAUCACCCAUGUAUGUGAAGAAGGCGCCUAGAAAU | – | – | 11.1 | 4.98 |
| AGCUAGUCAGGAUAUACAAACAUGUCAAAAGACGUGAAGGGACAUGAGGAUCACCCAUGUAGAAGGGACUAGCA | 66.2 | 379 | – | – |
| AGCUAGUCAGGAUAUACAUGAGGAUCACCCAUGUAAACUUUUAGUUUAAUUUGAAUGUGUAGAAGGGACAUAAA | 21.7 | 24.1 | – | – |
| AGCUAGUCAGGAUAUACGAACAUGUCAAAAGACGUGAAGGGACAUGAGGAUCACCCAUGUAGAAGGGACUAGCA | 40 | 170 | – | – |
| AGCUCAAAAGUGAGGAUAUCUAGGGUCAAAUGACCGGAGAAGGCACAUGAGGAUCACCCAUGUAACGCCAUGGA | 12.9 | 31.6 | – | – |
| AGCUCGCGAAGAGGAUAUACAGCGGCGACCUAUCAUGACGAGCGGGUUACAUGAGGAUCACCCAUGUAGAAGGCUUCCCGACUC | 26.6 | 73.9 | – | – |
| AGCUGACAAGGAUAUACUCGGGAUGCUAGUCGCGCAGAAGCACAUGAGGAUCACCCAUGUAGAAGGUGUCAGAA | 158 | 83.2 | – | – |
| AGCUGUGGCCGAGGAUAUCUAAUAAUCCCAACCGAAAUAUAAUCGGACAUGAGGAUCACCCAUGUAGAGAAGGCGGUCUCAGCA | 143 | 307 | – | – |
| AGCUGUGGCCGAGGAUAUCUAUUAAUCCAAACCGAAAUAUAAUCGGACAUGAGGAUCACCCAUGUAGAGAAGGCGGUCUCAGCA | 72 | 77.2 | – | – |
| AGGAAGUCAGGAUAUGCUGCUCGUCACUUGCGUGAUGAGUAGCAGAAGGGACAUGAGGAUCACCCAUGUAAAAA | 52.6 | 57.9 | – | – |
| AGGAAGUGAGGAUAUGCAGCAGCUAGUGGACGCUAGCGCAUGUAGAAGGCACAUGAGGAUCACCCAUGUUUAAA | 32.1 | 36.2 | – | – |
| AGGAAGUGAGGAUAUGCAGUCGCUAGUAGACGCUAGCACUUGUAGAAGGCACAUGAGGAUCACCCAUGUUUAAA | 31.3 | 36.3 | – | – |
| AGGAAGUGAGGAUAUGCAGUGGCUAGUAGACGCUAGCACUUGUAGAAGGCACAUGAGGAUCACCCAUGUUUAAA | 31.9 | 36.9 | – | – |

| Sequence | apparent Kd [1] [nM] | apparent Kd [2] [nM] | apparent Kd [3] [nM] | apparent Kd [4] [nM] |
| --- | --- | --- | --- | --- |
| AGGAGUAAAGGGAAUAACAUGAGGAUCACCCAUGUAUGGGAGAGAAGGCAUAUCGGAGGACGAUAUGAGGAUAUUUAAACUCUA | – | – | 62.6 | 18.7 |
| AGGAUAGGAAACUUUGUCCAUUGUACAGAAGGCCAACAUGAGGAUCACCCAUGUAAGAAAAGGAUGGAGGAUAUGUAUAGGGCC | – | – | 25.8 | 12.3 |
| AGGAUCCUAUCAAGACAAAUGUACAUGAGGAUCACCCAUGUGCAGGAUAUAGCUAGUUACGGUGGUUAGAAGGGCACGCCAAAA | 8.98 | 13.3 | – | – |
| AGGCUAUUAGGAUAUACAUGAGGAUCACCCAUGUCGAUCUACAGGCUACGGCACGGCAGUAGAAGGAAUGGCCG | 15.7 | 16.7 | – | – |
| AGGGAUAAAGGAUAUACAUGAGGAUCACCCAUGUUGAGGAAAGUGAGAGGUGGCGAUAGUAGAAGGUUAGGUGG | 92.6 | 70.1 | – | – |
| AGGGUGGGCUCAGGAUAUCAGGAAGAGAUGUGGACAUGAGGAUCACCCAUGUACCAGUGUUGUUAUGAGAAGGGAGAUACUGUA | – | – | 52.3 | 28.8 |
| AGGUGACAUGAGGAUCACCCAUGUCAGGAUAUAUACACCGCCGGCGUGAAGCCGACGGAUAGAAGGGACAAAAU | 16.6 | 21.6 | – | – |
| AGGUUGUGAGGAUAUUAGUUUUAUGAUUGGAGGAGUUUGGCUGAGAAGGCACAUGAGGAUCACCCAUGUAGAUC | 61.9 | 124 | – | – |
| AGUAAAGGCCUGAGGUGUCCGAACAUGAGGAUCACCCAUGUAGAGGAUAUAGGUGGAAGUGACUCCUAGAAGGCUACGUGUCAU | 6.18 | 8.18 | – | – |
| AGUAAGAUGCAGAAGGUGUCAGCGAGAGCUGCACAUGAGGAUCACCCAUGUUGUCGGUGACGACGCAAGGAUAUGCAUCUUACA | – | – | 89.2 | 15.8 |
| AGUAAGAUGCAGAAGGUGUCAGCUAGAGCUACGACAUGAGGAUCACCCAUGUACUAGAAACAGUACAAGGAUAUGCAUCUUACA | – | – | 80.2 | 8.27 |
| AGUACCAUGUAGAAGGCAUAUCUCAAAGAGAUAUGAGGAUAUACAUGAGGAUCACCCAUGUAAAUGUACUCCAGGAAACUGGAA | 28.3 | 136 | – | – |
| AGUACUCAAAGAGUACGCAUACGCACAUGAGGAUCACCCAUGUAGGAUAUGCUACUCAAAGAGUAGUAGAAGGACAUAUACCUC | 4.31 | 4.46 | – | – |
| AGUAGAUCAGGAUAUACAUAAAUGAUAAUUAUGUAACUUCAACAUGAGGAUCACCCAUGUAGAAGGGAUCUACA | 16.3 | 15 | – | – |
| AGUAGAUCAGGAUAUACGUGAAAGGUCAAAGUGUCCCUUCUACAUGAGGAUCACCCAUGUAGAAGGGAUCUACA | 12.8 | 12.5 | – | – |
| AGUCAGAGCAGAGGAUAUAUACAUGAGGAUCACCCAUGUGACUGCCUAUGCUCGAAAGAGUAUGUAUAGAAGGCUGCUCUGACA | 611 | 276 | – | – |
| AGUCGGAGCAGAGGAUAUACAUGAGGAUCACCCAUGUAAAUGAAUGAAGCCUGGAAACAGGCAAUGUAGAAGGCUGCUCCGACA | 17.6 | 54.2 | – | – |
| AGUCGGAGCAGAGGAUAUUACAUGAGGAUCACCCAUGUAUGAACCAAUAGCUGGAAACAGCAAUGUAAGAAGGCUGCUCCGACA | 37.6 | 426 | – | – |
| AGUCGGCGAGGAUAUACAUGAGGAUCACCCAUGUGAGAUAGUGCACGCGUACGUGUACGUAGAAGGCGCUGACA | 12.1 | 23.2 | – | – |
| AGUGCGUAUGUGAGGAUAUGCUGGUCCUUGGAUCGGCAGAAGGCACAUGAGGAUCACCCAUGUGGUGUCGUACU | 381 | 20 | – | – |
| AGUGCGUAUGUGAGGAUAUGCUGGUCCUUGGCUCGGCAGAAGGCACAUGAGGAUCACCCAUGUGGUGUCGUACU | 239 | 47.1 | – | – |
| AGUGGUGAGCAAGGAUAUCGCCACUGCGUGACCUCACAACGGAUACAUGAGGAUCACCCAUGUGGCGAGAAGGUGCGGGAACGG | 28.1 | 36.9 | – | – |
| AGUGGUUACACAGGAUAUCCUCGUUAUUAACUAGGAGAAGGGUGGACACCACACAUGAGGAUCACCCAUGUACCACGAUAAAGA | – | – | 209 | 42.4 |
| AGUGUCAUCGAGAAGGCCUCAACAUGAGGAUCACCCAUGUUGCAAAAUGGGAGGAUAUCAAAACUACAGCUACGUUUCGUAGCA | – | – | 69.1 | 9.44 |
| AGUGUCAUCGAGAAGGCCUCAUGAACAUGAGGAUCACCCAUGUAAGAUGGGAGGAUAUCGAUGAUACAGCUACGUUUCGUAGCA | – | – | 51.1 | 31.9 |
| AGUGUCAUCGAGAAGGCCUUAACAUGAGGAUCACCCAUGUUAUAACAUGGGAGGAUAUCGAUGAUACAGCUACGUUUCGUAGCA | – | – | 286 | 18.2 |
| AGUUAAUAUCGAGGAUAUAAGUCUAAGACAUGAGGAUCACCCAUGUAUGUCUUAGAAGGCGAUAUUAACAGCAUGUUACAUGCA | – | – | 53.2 | 9.67 |
